One may read the inhibition as the percentage by which the read-out fell short of the control. A high value points to strong suppression. In general, IC50 refers to the concentration that inhibits the measured activity by half. A lower IC50 goes with greater potency in that assay.

Test [1] concerns the target Human immunodeficiency virus type 1 protease (Human immunodeficiency virus 1) (UniProt Q72874). As to the kind of experiment: Inhibitory activity against HIV Protease at a dose of 0.5 nM. Summed up:
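Fluorometric HIV protease activity assay run on an unpurified sample. Concentration was based on the weight of unpurified material, with no correction for impurities. Percent inhibition was read at a single concentration of 0.5 nM.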

The target in test [2] is Human immunodeficiency virus type 1 protease (Human immunodeficiency virus 1, UniProt Q72874). As to the kind of experiment: Inhibition of HIV protease. The procedure, abridged: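 Fluorometric HIV protease activity assay on unpurified samples. Concentrations were calculated from the weight of unpurified material, with no correction for impurities. Each sample was tested at 3–5 concentrations where feasible, and IC50 was derived from the percent-inhibition data.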

`CC(C)[C@H](NC(=O)CC1NC(=O)NC1=O)C(=O)N[C@@H](Cc1ccccc1)[C@@H](O)[C@H](O)[C@H](Cc1ccccc1)NC(=O)[C@@H](NC(=O)CC1NC(=O)NC1=O)C(C)C` (some centres undefined) displayed an inhibition in test [1] of 33%. This molecule also yielded an IC50 in test [2] of 9.6 nM.

In test [2], `Cc1nc(C)c(C(=O)N[C@H](C(=O)N[C@@H](Cc2ccccc2)[C@@H](O)[C@H](O)[C@H](Cc2ccccc2)NC(=O)[C@@H](NC(=O)c2sc(C)nc2C)C(C)C)C(C)C)s1` showed an IC50 of 860 nM.

`Cc1nc(C)c(C(=O)N[C@H](C(=O)N[C@@H](Cc2ccccc2)C[C@H](O)[C@H](Cc2ccccc2)NC(=O)[C@@H](NC(=O)c2sc(C)nc2C)C(C)C)C(C)C)s1` had an IC50 in test [2] of 13 nM.

With `COc1cc(CC(=O)N[C@H](C(=O)N[C@@H](Cc2ccccc2)C[C@H](O)[C@H](Cc2ccccc2)NC(=O)[C@@H](NC(=O)Cc2cc(OC)c(OC)c(OC)c2)C(C)C)C(C)C)cc(OC)c1OC`, in test [1], the inhibition is 71%. The IC50 in test [2] was below 1 nM.

`CC(C)[C@H](NC(=O)Cc1csc(N)n1)C(=O)N[C@@H](Cc1ccccc1)C[C@H](O)[C@H](Cc1ccccc1)NC(=O)[C@@H](NC(=O)Cc1csc(N)n1)C(C)C` returned an inhibition in test [1] of 40%. The molecule further yielded an IC50 in test [2] below 1 nM.

In test [2], `CC(C)[C@H](NC(=O)Cc1csc(N)n1)C(=O)N[C@@H](Cc1ccccc1)[C@@H](O)[C@H](O)[C@H](Cc1ccccc1)NC(=O)[C@@H](NC(=O)Cc1csc(N)n1)C(C)C` came in with an IC50 of 12 nM.

Turning to `CC(C)[C@H](NC(=O)C(O)(c1ccccc1)c1ccccc1)C(=O)N[C@@H](Cc1ccccc1)C[C@H](O)[C@H](Cc1ccccc1)NC(=O)[C@@H](NC(=O)C(O)(c1ccccc1)c1ccccc1)C(C)C`, the half-inhibitory concentration (IC50) in test [2] is 160 nM.

Consider `CC(C)[C@H](NC(=O)CSc1ncccn1)C(=O)N[C@@H](Cc1ccccc1)C[C@H](O)[C@H](Cc1ccccc1)NC(=O)[C@@H](NC(=O)CSc1ncccn1)C(C)C`, for which, in test [2], the IC50 is below 1 nM.

In turn, `CC(C)[C@H](NC(=O)C(O)(c1ccccc1)c1ccccc1)C(=O)N[C@@H](Cc1ccccc1)[C@@H](O)[C@H](O)[C@H](Cc1ccccc1)NC(=O)[C@@H](NC(=O)C(O)(c1ccccc1)c1ccccc1)C(C)C` gave an IC50 in test [2] of 6400 nM.

Take `CC(C)[C@H](NC(=O)CC1NC(=O)NC1=O)C(=O)N[C@@H](Cc1ccccc1)C[C@H](O)[C@H](Cc1ccccc1)NC(=O)[C@@H](NC(=O)CC1NC(=O)NC1=O)C(C)C` (some centres undefined): the inhibition in test [1] was 43%. In test [2], the half-maximal inhibitory concentration (IC50) was below 1 nM.

These data come from ChEMBL document CHEMBL1128495, “Synthetic chemical diversity: solid phase synthesis of libraries of C2 symmetric inhibitors of HIV protease containing diamino diol and diamino alcohol cores” (J Med Chem, 1995).
